Values after ≈ are worked out from the molar mass of the structure shown.
Experiments:
Format in all cases: functional
Mycobacterium avium [1] = experiment: Antimycobacterial activity against Mycobacterium avium 330/80 after 21 days; conditions: 330/80, 504 h
Mycobacterium kansasii [2] = experiment: Antimycobacterial activity against Mycobacterium kansasii 235/80 after 7 days; conditions: 235/80, 168 h
Method in brief: (§1)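 Šula's semisynthetic medium micromethod at 37 °C, read after 7, 14 and 21 days. The 1.0 McFarland suspension was diluted 10^-4. MIC determined. 6509/96 is a clinical isolate.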

[3] = tested on: Mycobacterium tuberculosis; experiment: Antimycobacterial activity against Mycobacterium tuberculosis H37Rv 331/88 after 21 days; conditions: H37Rv 331/88, 504 h
Mycobacterium kansasii [4] = experiment: Antimycobacterial activity against Mycobacterium kansasii 6509/96 after 7 days; conditions: 6509/96, 168 h; method in brief: as §1
Mycobacterium kansasii [5] = experiment: Antimycobacterial activity against Mycobacterium kansasii 235/80 after 21 days; conditions: 235/80, 504 h; method in brief: as §1
Mycobacterium kansasii [6] = experiment: Antimycobacterial activity against Mycobacterium kansasii 6509/96 after 14 days; conditions: 6509/96, 336 h; method in brief: as §1
Mycobacterium kansasii [7] = experiment: Antimycobacterial activity against Mycobacterium kansasii 6509/96 after 21 days; conditions: 6509/96, 504 h; method in brief: as §1
Mycobacterium avium [8] = experiment: Antimycobacterial activity against Mycobacterium avium 330/80 after 14 days; conditions: 330/80, 336 h
[9] = tested on: Mycobacterium tuberculosis; experiment: Antimycobacterial activity against Mycobacterium tuberculosis H37Rv 331/88 after 14 days; conditions: H37Rv 331/88, 336 h
Mycobacterium kansasii [10] = experiment: Antimycobacterial activity against Mycobacterium kansasii 235/80 after 14 days; conditions: 235/80, 336 h; method in brief: as §1
Lichtheimia corymbifera [11] = experiment: Antifungal activity against Absidia corymbifera 272 after 24 hrs by microdilution broth method; conditions: Lichtheimia corymbifera, 272, 24 h
Method in brief: (§2)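 CLSI M27-A3 broth microdilution in RPMI 1640 with glutamine, buffered to pH 7.0 with MOPS; DMSO diluent. Yeast inoculum 5 × 10^3 ± 0.2 CFU/mL. Moulds grown on Sabouraud agar 3–10 days before spore harvest, final inoculum 0.5-5 × 10^4 CFU/mL, checked in a Bürker chamber. Incubated dark, humid, 35 °C, read at 24 and 48 h visually and at 540 nm. MIC taken as ≥80% (yeasts) or ≥50% (filamentous) growth reduction versus control.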

[12] = tested on: Trichophyton mentagrophytes; experiment: Antifungal activity against Trichophyton mentagrophytes 445 after 24 hrs by microdilution broth method; conditions: Trichophyton mentagrophytes, 445, 24 h
Candida albicans [13] = experiment: Antifungal activity against Candida albicans ATCC 44859 after 24 hrs by microdilution broth method; conditions: ATCC 44859, 24 h; method in brief: as §2
Nakaseomyces glabratus [14] = experiment: Antifungal activity against Candida glabrata 20/I after 24 hrs by microdilution broth method; method in brief: as §2
Trichosporon asahii [15] = experiment: Antifungal activity against Trichosporon asahii 1188 after 48 hrs by microdilution broth method; conditions: Trichosporon asahii, 1188, 48 h; method in brief: as §2
Candida tropicalis [16] = experiment: Antifungal activity against Candida tropicalis 156 after 48 hrs by microdilution broth method; conditions: Candida tropicalis, 156, 48 h; method in brief: as §2
Trichosporon asahii [17] = experiment: Antifungal activity against Trichosporon asahii 1188 after 24 hrs by microdilution broth method; conditions: Trichosporon asahii, 1188, 24 h; method in brief: as §2
Candida tropicalis [18] = experiment: Antifungal activity against Candida tropicalis 156 after 24 hrs by microdilution broth method; conditions: Candida tropicalis, 156, 24 h; method in brief: as §2
Nakaseomyces glabratus [19] = experiment: Antifungal activity against Candida glabrata 20/I after 48 hrs by microdilution broth method; method in brief: as §2
Pichia kudriavzevii [20] = experiment: Antifungal activity against Candida krusei E28 after 24 hrs by microdilution broth method; conditions: E28, 24 h; method in brief: as §2
Aspergillus fumigatus [21] = experiment: Antifungal activity against Aspergillus fumigatus 231 after 24 hrs by microdilution broth method; conditions: Aspergillus fumigatus, 231, 24 h; method in brief: as §2
[22] = tested on: Trichophyton mentagrophytes; experiment: Antifungal activity against Trichophyton mentagrophytes 445 after 48 hrs by microdilution broth method; conditions: Trichophyton mentagrophytes, 445, 48 h
Lichtheimia corymbifera [23] = experiment: Antifungal activity against Absidia corymbifera 272 after 48 hrs by microdilution broth method; conditions: Lichtheimia corymbifera, 272, 48 h; method in brief: as §2
Candida albicans [24] = experiment: Antifungal activity against Candida albicans ATCC 44859 after 48 hrs by microdilution broth method; conditions: ATCC 44859, 48 h; method in brief: as §2
Aspergillus fumigatus [25] = experiment: Antifungal activity against Aspergillus fumigatus 231 after 48 hrs by microdilution broth method; conditions: Aspergillus fumigatus, 231, 48 h; method in brief: as §2
Pichia kudriavzevii [26] = experiment: Antifungal activity against Candida krusei E28 after 48 hrs by microdilution broth method; conditions: E28, 48 h; method in brief: as §2

Compound	MIC (Mycobacterium avium [1])	MIC (Mycobacterium kansasii [2])	MIC [3]	MIC (Mycobacterium kansasii [4])	MIC (Mycobacterium kansasii [5])	MIC (Mycobacterium kansasii [6])	MIC (Mycobacterium kansasii [7])	MIC (Mycobacterium avium [8])	MIC [9]	MIC (Mycobacterium kansasii [10])	other results
O=C(Nc1cccc(Cl)c1)c1cccc([N+](=O)[O-])c1O	500 µM (≈ 146 µg/mL)	62.5 µM (≈ 18.3 µg/mL)	62.5 µM (≈ 18.3 µg/mL)	125 µM (≈ 36.6 µg/mL)	250 µM (≈ 73.2 µg/mL)	125 µM (≈ 36.6 µg/mL)	125 µM (≈ 36.6 µg/mL)	500 µM (≈ 146 µg/mL)	62.5 µM (≈ 18.3 µg/mL)	125 µM (≈ 36.6 µg/mL)	
NNC(=O)c1ccncc1 [ISONIAZID]	> 250 µM	> 250 µM	1 µM (≈ 0.137 µg/mL)	4 µM (≈ 0.549 µg/mL)	> 250 µM	8 µM (≈ 1.1 µg/mL)	8 µM (≈ 1.1 µg/mL)	> 250 µM	0.5 µM (≈ 0.0686 µg/mL)	> 250 µM	
O=C(Nc1cccc(I)c1)c1cccc([N+](=O)[O-])c1O	500 µM (≈ 192 µg/mL)	62.5 µM (≈ 24 µg/mL)	62.5 µM (≈ 24 µg/mL)	125 µM (≈ 48 µg/mL)	125 µM (≈ 48 µg/mL)	125 µM (≈ 48 µg/mL)	125 µM (≈ 48 µg/mL)	500 µM (≈ 192 µg/mL)	62.5 µM (≈ 24 µg/mL)	125 µM (≈ 48 µg/mL)	
O=C(Nc1cccc([N+](=O)[O-])c1)c1cccc([N+](=O)[O-])c1O	> 500 µM	62.5 µM (≈ 19 µg/mL)	62.5 µM (≈ 19 µg/mL)	62.5 µM (≈ 19 µg/mL)	250 µM (≈ 75.8 µg/mL)	250 µM (≈ 75.8 µg/mL)	250 µM (≈ 75.8 µg/mL)	> 500 µM	62.5 µM (≈ 19 µg/mL)	250 µM (≈ 75.8 µg/mL)	
O=C(Nc1cccc(F)c1)c1cccc([N+](=O)[O-])c1O	500 µM (≈ 138 µg/mL)	62.5 µM (≈ 17.3 µg/mL)	62.5 µM (≈ 17.3 µg/mL)	125 µM (≈ 34.5 µg/mL)	250 µM (≈ 69.1 µg/mL)	250 µM (≈ 69.1 µg/mL)	250 µM (≈ 69.1 µg/mL)	500 µM (≈ 138 µg/mL)	62.5 µM (≈ 17.3 µg/mL)	125 µM (≈ 34.5 µg/mL)	
OC(Cn1cncn1)(Cn1cncn1)c1ccc(F)cc1F [FLUCONAZOLE]											MIC (Lichtheimia corymbifera [11]): > 500 µM; MIC [12]: 7.81 µM (≈ 2.39 µg/mL); MIC (Candida albicans [13]): 0.24 µM (≈ 0.0735 µg/mL); MIC (Nakaseomyces glabratus [14]): 31.2 µM (≈ 9.57 µg/mL); MIC (Trichosporon asahii [15]): 500 µM (≈ 153 µg/mL); MIC (Candida tropicalis [16]): > 500 µM; MIC (Trichosporon asahii [17]): 250 µM (≈ 76.6 µg/mL); MIC (Candida tropicalis [18]): > 500 µM; MIC (Nakaseomyces glabratus [19]): 500 µM (≈ 153 µg/mL); MIC (Pichia kudriavzevii [20]): 125 µM (≈ 38.3 µg/mL); MIC (Aspergillus fumigatus [21]): > 500 µM; MIC [22]: 125 µM (≈ 38.3 µg/mL); MIC (Lichtheimia corymbifera [23]): > 500 µM; MIC (Candida albicans [24]): 0.24 µM (≈ 0.0735 µg/mL); MIC (Aspergillus fumigatus [25]): > 500 µM; MIC (Pichia kudriavzevii [26]): 250 µM (≈ 76.6 µg/mL)

— ChEMBL document CHEMBL3627671, “Novel derivatives of nitro-substituted salicylic acids: Synthesis, antimicrobial activity and cytotoxicity” (Bioorg Med Chem, 2015)
